Measurements from ChEMBL document CHEMBL1649357, “Protective effects of baicalin against ischemia/reperfusion injury in rat liver” (2010).
The source made the active and inactive calls. The calls are words filed in the database; no cut-off is given here.

Experiments:
Rattus norvegicus [1] = test: Hepatoprotective activity in Sprague-Dawley rat ischemia-reperfusion model assessed as decrease of glutathione level per gram of liver at 200 mg/kg, ip administered 24 hrs and 1 hr before ischemia relative to control; format: functional; settings: route intraperitoneal
Outline: (§1)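 Liver homogenate was precipitated with 1% picric acid. Total glutathione was measured by the glutathione reductase/DTNB/NADPH method at 412 nm, and GSSG the same way with 2-vinylpyridine. GSH is the difference, in µmol·g liver-1.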

Rattus norvegicus [2] = test: Hepatoprotective activity in Sprague-Dawley rat ischemia-reperfusion model assessed as decrease of TRADD protein expression in liver tissue at 200 mg/kg, ip administered 24 hrs and 1 hr before ischemia by Western blot analysis; format: functional, organism-based; set-up: dose 200 mg/kg
Rattus norvegicus [3] = test: Antiinflammatory activity in Sprague-Dawley rat ischemia-reperfusion model assessed as decrease of TNFalpha mRNA expression in liver tissue at 200 mg/kg, ip administered 24 hrs and 1 hr before ischemia by RT-PCR analysis; format: functional, organism-based; set-up: dose 200 mg/kg
Rattus norvegicus [4] = test: Hepatoprotective activity in Sprague-Dawley rat sham operated model assessed as decrease of caspase 8 activity in liver tissue at 200 mg/kg, ip administered 24 hrs and 1 hr before ischemia by relative to control
Rattus norvegicus [5] = test: Hepatoprotective activity in Sprague-Dawley rat sham operated model assessed as decrease of malondialdehyde level per gram of protein at 200 mg/kg, ip administered 24 hrs and 1 hr before ischemia relative to control; format: functional; settings: route intraperitoneal
Rattus norvegicus [6] = test: Antiinflammatory activity in Sprague-Dawley rat ischemia-reperfusion model assessed as decrease of IL-6 mRNA expression in liver tissue at 200 mg/kg, ip administered 24 hrs and 1 hr before ischemia by RT-PCR analysis; format: functional, organism-based; set-up: dose 200 mg/kg
Rattus norvegicus [7] = test: Hepatoprotective activity in Sprague-Dawley rat sham operated model assessed as decrease of mitochondrial swelling in liver tissue at 200 mg/kg, ip administered 24 hrs and 1 hr before ischemia relative to control; format: functional, organism-based; set-up: dose 200 mg/kg
Outline: (§2)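 Mitochondria were isolated by differential centrifugation in sucrose/Tris/EDTA, pH 7.2. Mitochondria (4 mg) were suspended in phosphate buffer pH 7.2 with 250 mM sucrose, 5 mM KH2PO4 and 1 µM rotenone at 25 °C. Initial swelling rate was taken as A520 change per min per mg protein.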

Rattus norvegicus [8] = test: Hepatoprotective activity in Sprague-Dawley rat ischemia-reperfusion model assessed as protection against histopathologic damage at 200 mg/kg, ip administered 24 hrs and 1 hr before ischemia by TUNEL staining; format: functional; settings: route intraperitoneal, in the assay text read “by hematoxylin and eosin staining” for “by TUNEL staining”
Outline: (§3)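 Left-lobe tissue was fixed in formalin and paraffin sections (5 µm) were stained with H&E. Injury was scored at 200× by point counting on an ordinal severity scale (grade 0 = minimal or none).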

Rattus norvegicus [9] = test: Hepatoprotective activity in Sprague-Dawley rat sham operated model assessed as decrease of glutathione level per gram of liver at 200 mg/kg, ip administered 24 hrs and 1 hr before ischemia relative to control; format: functional; settings: route intraperitoneal; outline: as §1
Rattus norvegicus [10] = test: Antiinflammatory activity in Sprague-Dawley rat ischemia-reperfusion model assessed as inhibition of COX2 protein expression in liver tissue at 200 mg/kg, ip administered 24 hrs and 1 hr before ischemia by Western blot analysis; format: functional, organism-based; set-up: dose 200 mg/kg
Outline: (§4)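 Liver homogenates were blotted, and nuclear and cytosolic fractions were isolated with NE-PER reagents. 20 µg protein per lane was run on 10% gels and transferred to nitrocellulose, with 5% milk block for 60 min. Polyclonal antibodies detected iNOS, COX-2, HO-1, NF-κB/p65, IκB-α and lamin B1, with β-actin as control, read by ECL.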

Rattus norvegicus [11] = test: Hepatoprotective activity in Sprague-Dawley rat sham operated model assessed as decrease of caspase 3 activity in liver tissue at 200 mg/kg, ip administered 24 hrs and 1 hr before ischemia by fluorogenic peptide substrate assay relative to control
Rattus norvegicus [12] = test: Antiinflammatory activity in Sprague-Dawley rat ischemia-reperfusion model assessed as inhibition of iNOS mRNA expression in liver tissue at 200 mg/kg, ip administered 24 hrs and 1 hr before ischemia by RT-PCR analysis; format: functional, organism-based; set-up: dose 200 mg/kg
Rattus norvegicus [13] = test: Hepatoprotective activity in Sprague-Dawley rat sham operated model assessed as protection against histopathologic damage at 200 mg/kg, ip administered 24 hrs and 1 hr before ischemia by TUNEL staining; format: functional; settings: route intraperitoneal, in the assay text read “by hematoxylin and eosin staining” for “by TUNEL staining”; outline: as §3
Rattus norvegicus [14] = test: Antiinflammatory activity in Sprague-Dawley rat ischemia-reperfusion model assessed as increase in HO-1 protein expression in liver tissue at 200 mg/kg, ip administered 24 hrs and 1 hr before ischemia by Western blot analysis
Rattus norvegicus [15] = test: Antiinflammatory activity in Sprague-Dawley rat ischemia-reperfusion model assessed as inhibition of degradation of IkappaB-alpha in liver tissue at 200 mg/kg, ip administered 24 hrs and 1 hr before ischemia by Western blot analysis; format: functional, organism-based; set-up: dose 200 mg/kg; outline: as §4
Rattus norvegicus [16] = test: Antiinflammatory activity in Sprague-Dawley rat ischemia-reperfusion model assessed as decrease of serum IL-6 level at 200 mg/kg, ip administered 24 hrs and 1 hr before ischemia by ELISA relative to control; format: functional; settings: route intraperitoneal
Rattus norvegicus [17] = test: Hepatoprotective activity in Sprague-Dawley rat ischemia-reperfusion model assessed as decrease of serum ALT level at 200 mg/kg, ip administered 24 hrs and 1 hr before ischemia; format: functional; settings: route intraperitoneal
Outline: (§5)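 Serum ALT was read spectrophotometrically with a kit at 5 h reperfusion, in U·L-1, mean ± SEM, n = 8-10.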

Rattus norvegicus [18] = test: Antiinflammatory activity in Sprague-Dawley rat ischemia-reperfusion model assessed as inhibition of iNOS protein expression in liver tissue at 200 mg/kg, ip administered 24 hrs and 1 hr before ischemia by Western blot analysis; format: functional, organism-based; set-up: dose 200 mg/kg; outline: as §4
Rattus norvegicus [19] = test: Antiinflammatory activity in Sprague-Dawley rat sham operated model assessed as decrease of serum IL-6 level at 200 mg/kg, ip administered 24 hrs and 1 hr before ischemia by ELISA relative to control; format: functional; settings: route intraperitoneal
Rattus norvegicus [20] = test: Hepatoprotective activity in Sprague-Dawley rat ischemia-reperfusion model assessed as protection against apoptosis in liver tissue at 200 mg/kg, ip administered 24 hrs and 1 hr before ischemia by TUNEL assay; format: functional, organism-based; set-up: dose 200 mg/kg
Outline: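 TUNEL kit staining was done on liver sections. TUNEL-positive cells were counted in randomly chosen 400× fields per section.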

Rattus norvegicus [21] = test: Hepatoprotective activity in Sprague-Dawley rat ischemia-reperfusion model assessed as decrease of mitochondrial swelling in liver tissue at 200 mg/kg, ip administered 24 hrs and 1 hr before ischemia relative to control; format: functional, organism-based; set-up: dose 200 mg/kg; outline: as §2
Rattus norvegicus [22] = test: Antiinflammatory activity in Sprague-Dawley rat ischemia-reperfusion model assessed as inhibition of COX2 mRNA expression in liver tissue at 200 mg/kg, ip administered 24 hrs and 1 hr before ischemia by RT-PCR analysis; format: functional, organism-based; set-up: dose 200 mg/kg
Rattus norvegicus [23] = test: Hepatoprotective activity in Sprague-Dawley rat ischemia-reperfusion model assessed as decrease of malondialdehyde level per gram of protein at 200 mg/kg, ip administered 24 hrs and 1 hr before ischemia relative to control; format: functional; settings: route intraperitoneal
Rattus norvegicus [24] = test: Hepatoprotective activity in Sprague-Dawley rat ischemia-reperfusion model assessed as decrease of caspase 8 activity in liver tissue at 200 mg/kg, ip administered 24 hrs and 1 hr before ischemia […] relative to control; format: functional, organism-based; set-up: dose 200 mg/kg
Outline: (§6)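 Liver (1 g) was homogenized in Tris/MgCl2/EGTA buffer and spun at 600g, then 40000g. 30 µg cytosolic protein was preincubated 15 min at room temperature in HEPES/EDTA/NaCl/Triton/10 mM DTT. Fluorogenic substrate was then added at 200 µM and incubated at 37 °C. Fluorescence (ex 400/em 490 nm) was read at 120 min and expressed as % of vehicle I/R.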

Rattus norvegicus [25] = test: Antiinflammatory activity in Sprague-Dawley rat ischemia-reperfusion model assessed as decrease of serum TNFalpha level at 200 mg/kg, ip administered 24 hrs and 1 hr before ischemia by ELISA relative to control; format: functional; settings: route intraperitoneal
Rattus norvegicus [26] = test: Antiinflammatory activity in Sprague-Dawley rat sham operated model assessed as decrease of serum TNFalpha level at 200 mg/kg, ip administered 24 hrs and 1 hr before ischemia by ELISA relative to control; format: functional; settings: route intraperitoneal
Rattus norvegicus [27] = test: Antiinflammatory activity in Sprague-Dawley rat ischemia-reperfusion model assessed as inhibition of HO-1 mRNA expression in liver tissue at 200 mg/kg, ip administered 24 hrs and 1 hr before ischemia by RT-PCR analysis; format: functional, organism-based; set-up: dose 200 mg/kg
Rattus norvegicus [28] = test: Hepatoprotective activity in Sprague-Dawley rat ischemia-reperfusion model assessed as decrease of caspase 3 activity in liver tissue at 200 mg/kg, ip administered 24 hrs and 1 hr before ischemia […] relative to control; format: functional, organism-based; set-up: dose 200 mg/kg; outline: as §6
Rattus norvegicus [29] = test: Hepatoprotective activity in Sprague-Dawley rat sham operated model assessed as decrease of serum ALT level at 200 mg/kg, ip administered 24 hrs and 1 hr before ischemia; format: functional; settings: route intraperitoneal; outline: as §5
Rattus norvegicus [30] = test: Antiinflammatory activity in Sprague-Dawley rat ischemia-reperfusion model assessed as inhibition of nuclear localization of NF-kappaB/p65 subunit in liver tissue at 200 mg/kg, ip administered 24 hrs and 1 hr before ischemia by Western blot analysis; format: functional, organism-based; set-up: dose 200 mg/kg; outline: as §4

O=C(O)[C@H]1O[C@@H](Oc2cc3oc(-c4ccccc4)cc(=O)c3c(O)c2O)[C@H](O)[C@@H](O)[C@@H]1O [BAICALIN]
Activity (Rattus norvegicus [1]): 4.98 µmol | Activity (Rattus norvegicus [2]): Active | Activity (Rattus norvegicus [3]): inactive | Activity (Rattus norvegicus [4]): Active | Activity (Rattus norvegicus [5]): 0.35 nmol | Activity (Rattus norvegicus [6]): Active | Activity (Rattus norvegicus [7]): Active | Activity (Rattus norvegicus [8]): 1.6 | Activity (Rattus norvegicus [9]): 5.5 µmol | inhibition (Rattus norvegicus [10]): Active | Activity (Rattus norvegicus [11]): Active | inhibition (Rattus norvegicus [12]): inactive | Activity (Rattus norvegicus [13]): 0.45 | increase (Rattus norvegicus [14]): Active | inhibition (Rattus norvegicus [15]): Active | Activity (Rattus norvegicus [16]): 77.4 pg/mL | Activity (Rattus norvegicus [17]): 2658.1 U/L | inhibition (Rattus norvegicus [18]): Active | Activity (Rattus norvegicus [19]): 37.6 pg/mL | Activity (Rattus norvegicus [20]): Active | Activity (Rattus norvegicus [21]): Active | inhibition (Rattus norvegicus [22]): Active | Activity (Rattus norvegicus [23]): 0.31 nmol | Activity (Rattus norvegicus [24]): Active | Activity (Rattus norvegicus [25]): 64.8 pg/mL | Activity (Rattus norvegicus [26]): 17.8 pg/mL | inhibition (Rattus norvegicus [27]): Active | Activity (Rattus norvegicus [28]): Active | Activity (Rattus norvegicus [29]): 42.5 U/L | inhibition (Rattus norvegicus [30]): Active
